Legend:
PTAFR = experiment: PathHunter β-arrestin; assay type: cell-based; conditions: 6 μM
Outline: (§1)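 β-Arrestin recruitment to GPCR read by β-galactosidase fragment complementation and chemiluminescence. Agonist: % = 100 × (test − vehicle)/(max control ligand − vehicle), hit at >30% and RLU > baseline + 3 SD. Antagonist, against EC80 agonist: % inhibition = 100 × (1 − (test − vehicle)/(EC80 − vehicle)), hit at >35% and RLU < EC80 − 3 SD.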

GPCR receptors = experiment: PathHunter β-arrestin gpcrMAX panel, antagonist mode; assay type: cell-based; conditions: summary of Table II
Outline: (§2)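 GPCR-ED fusion and β-arrestin-EA fusion; arrestin recruitment restores β-galactosidase, read by chemiluminescence. Antagonist mode uses EC80 agonist challenge. % inhibition = 100 × (1 − (test − vehicle RLU)/(EC80 control − vehicle RLU)). Hit requires >35% inhibition and mean RLU below EC80 RLU − 3 × EC80 SD.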

CXCR6 = experiment: PathHunter β-arrestin; assay type: cell-based; conditions: 6 μM
Outline: (§3)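 Engineered cells express the receptor fused to one β-galactosidase fragment (ED) and β-arrestin fused to the complementing fragment (EA). Receptor activation recruits β-arrestin, which restores enzyme activity, and this is read by chemiluminescence (RLU). Agonist % activity is 100% × (test − vehicle)/(maximal control ligand − vehicle). Antagonist mode is challenged with an EC80 control agonist, and % inhibition is 100% × (1 − (test − vehicle)/(EC80 − vehicle)). Hits require >30% activity or >35% inhibition, plus a 3×SD RLU margin.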

nuclear receptor = experiment: PathHunter NHR assays, nhrMAX panel, antagonist mode; assay type: cell-based; conditions: summary of Table IV
Outline: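 Enzyme fragment complementation: NHR nuclear recruitment of a co-activator peptide fusion restores β-galactosidase, read by chemiluminescence. Test compound preincubated 1 h before agonist challenge. % inhibition = 100 × (1 − (test − vehicle RLU)/(EC80 control − vehicle RLU)). Hit requires >35% inhibition and mean RLU below EC80 RLU − 3 × EC80 SD.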

CX3CR1 = experiment: PathHunter β-arrestin; assay type: cell-based; conditions: 6 μM
Outline: as §3

DRD2S = experiment: PathHunter β-arrestin; assay type: cell-based; conditions: antagonist mode, 6 μM
Outline: as §3

FFAR1 = experiment: PathHunter β-arrestin; assay type: cell-based; conditions: agonist mode, 6 μM
Outline: as §3

EDG4 = experiment: PathHunter β-arrestin; assay type: cell-based; conditions: antagonist mode, 6 μM
Outline: as §3

EDG6 = experiment: PathHunter β-arrestin; assay type: cell-based; conditions: 6 μM
Outline: as §3

GALR1 = experiment: PathHunter β-arrestin; assay type: cell-based; conditions: 6 μM
Outline: as §3

ADCYAP1R1 = experiment: PathHunter β-arrestin; assay type: cell-based; conditions: 6 μM
Outline: (§4)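 β-Arrestin recruitment assay: the enzyme acceptor is fused to β-arrestin and the ED fragment to the GPCR. Recruitment restores β-galactosidase, read by chemiluminescence. % activity = 100% × (test − vehicle)/(max control ligand − vehicle). % inhibition = 100% × (1 − (test − vehicle)/(EC80 control − vehicle)). An agonist hit needs >30% activity and RLU > baseline + 3×SD. An antagonist hit needs >35% inhibition and RLU < EC80 RLU − 3×SD.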

MRGPRX1 = experiment: PathHunter β-arrestin; assay type: cell-based; conditions: 6 μM
Outline: (§5)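 Vendor-run (DiscoveRx) PathHunter enzyme fragment complementation. β-Arrestin carries the EA fragment and the receptor carries ED; recruitment restores β-gal activity, read by chemiluminescence (RLU). Agonist % activity = vehicle-subtracted RLU relative to max control ligand (gpcrMAX) or to vehicle (orphanMAX). Antagonist % inhibition = 100% × (1 − vehicle-subtracted sample RLU / vehicle-subtracted EC80 agonist control RLU).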

NPBWR2 = experiment: PathHunter β-arrestin; assay type: cell-based; conditions: 6 μM
Outline: as §5

CALCRL-RAMP2 = experiment: PathHunter β-arrestin; assay type: cell-based; conditions: 6 μM
Outline: as §4

PTGIR = experiment: PathHunter β-arrestin; assay type: cell-based; conditions: 6 μM
Outline: as §1

TLR6 = experiment: western blot, JJ012 cells; assay type: cell-based, human; conditions: vs untreated control, overnight incubation
EBI2 = experiment: PathHunter β-arrestin; assay type: cell-based; conditions: antagonist mode, 6 μM
Outline: as §3

OPRK1 = experiment: PathHunter β-arrestin; assay type: cell-based; conditions: antagonist mode, 6 μM
Outline: as §2

GPR120 = experiment: PathHunter β-arrestin; assay type: cell-based; conditions: 6 μM
Outline: as §5

ADRB1 = experiment: PathHunter β-arrestin; assay type: cell-based; conditions: 6 μM
Outline: as §4

PTGER3 = experiment: PathHunter β-arrestin; assay type: cell-based; conditions: 6 μM
Outline: as §1

F2RL3 = experiment: PathHunter β-arrestin; assay type: cell-based; conditions: 6 μM
Outline: as §3

DRD5 = experiment: PathHunter β-arrestin; assay type: cell-based; conditions: 6 μM
Outline: as §3

CXCR5 = experiment: PathHunter β-arrestin; assay type: cell-based; conditions: 6 μM
Outline: as §3

FPRL1 = experiment: PathHunter β-arrestin; assay type: cell-based; conditions: antagonist mode, 6 μM
Outline: as §3

UTR2 = experiment: PathHunter β-arrestin; assay type: cell-based; conditions: 6 μM
Outline: as §1

miR-302C = conditions: human chondrosarcoma; targets Nanog, c-Myc and Bmi1 also; ref [10]; cited from earlier work
CALCR-RAMP3 = experiment: PathHunter β-arrestin; assay type: cell-based; conditions: antagonist mode, 6 μM
Outline: as §4

HTR1B = experiment: PathHunter β-arrestin; assay type: cell-based; conditions: antagonist mode, 6 μM
Outline: as §5

CCR8 = experiment: PathHunter β-arrestin; assay type: cell-based; conditions: antagonist mode, 6 μM
Outline: as §3

EDNRB = experiment: PathHunter β-arrestin; assay type: cell-based; conditions: antagonist mode, 6 μM
Outline: as §3

HTR1A = experiment: PathHunter β-arrestin; assay type: cell-based; conditions: antagonist mode, 6 μM
Outline: as §5

For Proline rich polypeptide 1 [PRP-1], which “% Activity” value (PTAFR; agonist mode) is on record?
The value was 1%.

What about the “% Inhibition” value (PTAFR; antagonist mode) of the same substance?
Its value is −8%.

What about the “GPCR coupling, antagonist mode” value (GPCR receptors) of the same substance?
Its value is “no indication that PRP-1 was G protein coupled”.

And the “% Activity” value (CXCR6; agonist mode)?
The value was 2%.

What about the “% Inhibition” value (CXCR6; antagonist mode) of the same substance?
The value was −6%.

What about the nuclear receptor antagonism (nuclear receptor) of the same substance?
Its nuclear receptor antagonism is “neither that this peptide was agonist for orphan receptors (Table III) or agonist/antagonist for nuclear receptor”.

What about the “% Activity” value (CX3CR1; agonist mode) of the same substance?
Its value is 1%.

And the “% Inhibition” value (CX3CR1; antagonist mode)?
Its value is 2%.

And the “% Inhibition” value (DRD2S)?
The value was 6%.

And the “% Activity” value (FFAR1)?
Its value is 3%.

What about the “% Inhibition” value (EDG4) of the same substance?
The value was 5%.

And the “% Activity” value (EDG6; agonist mode)?
The value was −2%.

What about the “% Inhibition” value (EDG6; antagonist mode) of the same substance?
Its value is 4%.

And the “% Activity” value (GALR1; agonist mode)?
The value was 1%.

And the “% Inhibition” value (GALR1; antagonist mode)?
The value was −4%.

And the “% Activity” value (ADCYAP1R1; agonist mode)?
The value was 1%.

What about the “% Inhibition” value (ADCYAP1R1; antagonist mode) of the same substance?
Its value is −6%.

What about the “% Activity” value (MRGPRX1; agonist mode) of the same substance?
Its value is 1%.

What about the “% Inhibition” value (MRGPRX1; antagonist mode) of the same substance?
The value was −2%.

What about the “% Activity” value (NPBWR2; agonist mode) of the same substance?
The value was 1%.

And the “% Inhibition” value (NPBWR2; antagonist mode)?
The value was −3%.

What about the “% Activity” value (CALCRL-RAMP2; agonist mode) of the same substance?
The value was 1%.

And the “% Inhibition” value (CALCRL-RAMP2; antagonist mode)?
Its value is −1%.

And the “% Activity” value (PTGIR; agonist mode)?
The value was 1%.

What about the “% Inhibition” value (PTGIR; antagonist mode) of the same substance?
Its value is −2%.

And the protein expression (TLR6)?
The protein expression was “increased in dose-dependent manner”.

What about the “% Inhibition” value (EBI2) of the same substance?
The value was −1%.

What about the “% Inhibition” value (OPRK1) of the same substance?
The value was −12%.

And the “% Activity” value (GPR120; agonist mode)?
The value was 1%.

What about the “% Inhibition” value (GPR120; antagonist mode) of the same substance?
The value was −6%.

What about the “% Activity” value (ADRB1; agonist mode) of the same substance?
Its value is 1%.

And the “% Inhibition” value (ADRB1; antagonist mode)?
Its value is −5%.

And the “% Activity” value (PTGER3; agonist mode)?
The value was 1%.

And the “% Inhibition” value (PTGER3; antagonist mode)?
Its value is −2%.

And the “% Activity” value (F2RL3; agonist mode)?
The value was −1%.

And the “% Inhibition” value (F2RL3; antagonist mode)?
Its value is −1%.

And the “% Activity” value (DRD5; agonist mode)?
The value was 1%.

And the “% Inhibition” value (DRD5; antagonist mode)?
Its value is −8%.

What about the “% Activity” value (CXCR5; agonist mode) of the same substance?
Its value is 1%.

And the “% Inhibition” value (CXCR5; antagonist mode)?
Its value is −8%.

And the “% Inhibition” value (FPRL1)?
The value was −2%.

And the “% Activity” value (UTR2; agonist mode)?
The value was 3%.

And the “% Inhibition” value (UTR2; antagonist mode)?
The value was −7%.

And the miR-302c expression (miR-302C)?
Its miR-302c expression is “epigenetically downregulates”.

What about the “% Inhibition” value (CALCR-RAMP3) of the same substance?
The value was −8%.

And the “% Inhibition” value (HTR1B)?
Its value is 4%.

What about the “% Inhibition” value (CCR8) of the same substance?
The value was −4%.

And the “% Inhibition” value (EDNRB)?
Its value is −1%.

What about the “% Inhibition” value (HTR1A) of the same substance?
The value was −5%.
